Data from ChEMBL document CHEMBL2062413, “Design of β-amyloid aggregation inhibitors from a predicted structural motif” (J Med Chem, 2012).
Values belong to the compound of their own block, whether it stands above or below them. Activity calls are given as the source filed them. The rule behind the calls is not given here.

Experiments:
[1] = target: T1, Amyloid-beta precursor protein (Homo sapiens, UniProt P05067); assay: Inhibition of amyloid beta42 aggregation assessed as reduction in fluorescence after 4 days by thioflavin T-based fluorometry
In short: (§1)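 Aβ42 at 25 μM was incubated with a range of compound concentrations in triplicate at 37°C with shaking for four days, read at t=0 and t=4 d. Compound was taken from a 10 mM DMSO stock diluted in PBS. Aliquots were added to 25 μM ThT in 50 mM glycine, pH 8, for 5 min, then read at ex 446/em 490 nm. IC50 was taken from % fluorescence of untreated control.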

[2] = Inhibition of amyloid beta42 assessed as decrease in mature fibril formation at 25 uM after 4 days by […] electron microscopy
In short: (§2)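 Negative-stain TEM: 25 μM Aβ42 alone or with 25 μM compound (1:1), incubated four days at 37°C. Aliquots spotted 2 min on glow-discharged carbon-coated Formvar grids and stained with 1% uranyl acetate.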

[3] = test system: PC-12; assay: Cytotoxicity against rat PC12 cells assessed as reduction in cell viability at 50 uM after 48 hrs by MTT assay; format: cell-based; settings: pc-12, 48 h
[4] = target: T1, Amyloid-beta precursor protein; assay: Inhibition of amyloid beta42 aggregation assessed as reduction in fluorescence measured immediately post-compound addition by thioflavin T-based fluorometry; in short: as §1
[5] = target: T1, Amyloid-beta precursor protein; assay: Inhibition of amyloid beta42 aggregation assessed as inhibition of fibril formation at 25 uM after 5 days by circular dichroism
In short: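 Circular dichroism: 25 μM Aβ42 alone or mixed 1:1 with 25 μM compound, incubated at 37°C with orbital shaking at 200 rpm. Spectra taken every 24 h for 5 days at 37°C in a 1-mm cell, 190–260 nm, 0.2-nm resolution, 1-nm bandwidth, background-subtracted and averaged. Compound dissolved to 10 mM in NaOH, then diluted in PBS.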

[6] = Inhibition of amyloid beta42 assessed as increase in amorphous aggregates at 25 uM after 4 days by […] electron microscopy; in short: as §2
[7] = Drug degradation in aqueous buffer assessed as 3,5-dichloro-2-hydroxybenzaldehyde formation up to 24 hrs by LC-MS analysis at pH 7.4; format: physicochemical; settings: pH 7.4, 24 h
[8] = Drug degradation in aqueous buffer assessed as N-(2-amino-4-methylphenyl)benzo[b]oxirene-3-sulfonamide formation up to 24 hrs by LC-MS analysis at pH 7.4; format: physicochemical; settings: pH 7.4, 24 h
[9] = Drug degradation in aqueous buffer assessed as (E)-N-(2-(3,5-dichloro-2-hydroxybenzylideneamino)-4-methylphenyl)benzo[b]oxirene-3-sulfonamide formation up to 24 hrs by LC-MS analysis at pH 7.4; format: physicochemical; settings: pH 7.4, 24 h
[10] = Drug degradation in aqueous buffer assessed as N-(2-amino-4-methylphenyl)-4-chlorobenzenesulfonamide formation up to 24 hrs by LC-MS analysis at pH 7.4; format: physicochemical; settings: pH 7.4, 24 h

T1 sequence (P05067 whole entry): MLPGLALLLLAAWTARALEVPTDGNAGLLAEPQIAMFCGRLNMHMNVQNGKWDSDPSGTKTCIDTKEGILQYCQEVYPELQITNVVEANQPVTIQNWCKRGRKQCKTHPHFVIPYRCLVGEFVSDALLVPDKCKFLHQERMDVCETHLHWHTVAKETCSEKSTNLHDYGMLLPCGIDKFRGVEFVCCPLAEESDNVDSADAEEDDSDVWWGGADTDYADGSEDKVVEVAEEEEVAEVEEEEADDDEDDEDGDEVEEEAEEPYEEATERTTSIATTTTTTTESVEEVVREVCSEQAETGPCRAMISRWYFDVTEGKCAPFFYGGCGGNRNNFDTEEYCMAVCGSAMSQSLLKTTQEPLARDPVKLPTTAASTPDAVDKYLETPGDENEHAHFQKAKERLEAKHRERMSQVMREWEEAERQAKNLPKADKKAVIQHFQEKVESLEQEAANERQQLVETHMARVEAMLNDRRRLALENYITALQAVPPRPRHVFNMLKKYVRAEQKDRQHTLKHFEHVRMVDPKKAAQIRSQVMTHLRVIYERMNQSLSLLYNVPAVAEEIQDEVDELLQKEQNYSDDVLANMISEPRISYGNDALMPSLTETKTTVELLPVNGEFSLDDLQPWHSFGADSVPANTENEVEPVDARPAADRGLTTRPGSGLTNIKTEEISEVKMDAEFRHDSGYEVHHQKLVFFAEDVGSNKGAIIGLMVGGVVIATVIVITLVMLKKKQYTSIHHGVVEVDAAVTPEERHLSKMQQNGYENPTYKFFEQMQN

Compound: Cc1ccc(NS(=O)(=O)c2ccc3c(c2)O3)c(N)c1
Drug degradation [8]: Active

Compound: Cc1ccc(NS(=O)(=O)c2ccc(Cl)cc2)c(N)c1
IC50 [1]: 23 µM
inhibition [1]: Dose-dependent effect
Drug degradation [10]: Active
IC50 [4]: 30 µM

Second part, led by results:

IC50 [1]: 13 µM
inhibition [1]: Dose-dependent effect
inhibition [2]: Active
IC50 [4]: 62 µM
inhibition [5]: Active
inhibition [6]: Active
Compound: Cc1ccc(NS(=O)(=O)c2ccc(Cl)cc2)c(/N=C/c2cc(Cl)cc(Cl)c2O)c1
Activity [3]: 40%

inhibition [1]: inactive
Drug degradation [7]: Active
Compound: O=Cc1cc(Cl)cc(Cl)c1O

Drug degradation [9]: Active
Compound: Cc1ccc(NS(=O)(=O)c2ccc3c(c2)O3)c(/N=C/c2cc(Cl)cc(Cl)c2O)c1
